Test results as given in ChEMBL document CHEMBL4219124, “Alleviating CYP and hERG liabilities by structure optimization of dihydrofuran-fused tricyclic benzo[d]imidazole series - Potent, selective and orally efficacious microsomal prostaglandin E synthase-1 (mPGES-1) inhibitors: Part-2” (Bioorg Med Chem Lett, 2018).

Experiments:
[1] = Metabolic stability in rat liver microsomes assessed as parent compound remaining at 1 uM after 60 mins in presence of NADPH by LC-MS/MS analysis; assay type: ADME, microsome; conditions: read-out: Stability
Method in brief: (§1)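 Compound incubated 60 min at 37 °C with human, rat or guinea pig liver microsomes; percent parent remaining, triplicates.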

[2] = Metabolic stability in human liver microsomes assessed as parent compound remaining at 1 uM after 60 mins in presence of NADPH by LC-MS/MS analysis; assay type: ADME, microsome; conditions: read-out: Stability; method in brief: as §1
[3] = target: T1, Prostaglandin E synthase (Homo sapiens, UniProt O14684); assay: Inhibition of recombinant human mPGES1 expressed in CHO cells assessed as reduction in PGE2 production using PGH2 as substrate incubated for 10 mins followed by substrate addition measured for 1 min; assay type: cell-based
T1 sequence (O14684 whole entry): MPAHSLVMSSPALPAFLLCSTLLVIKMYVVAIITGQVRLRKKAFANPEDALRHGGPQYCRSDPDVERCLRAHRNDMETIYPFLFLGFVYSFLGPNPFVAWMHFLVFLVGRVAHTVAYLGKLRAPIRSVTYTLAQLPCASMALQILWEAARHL

[4] = target: T1, Prostaglandin E synthase; assay: Inhibition of mPGES1 in human A549 cells assessed as reduction in IL-1beta-induced PGE2 production preincubated for 30 mins followed by incubation with IL-1beta for 16 to 20 hrs measured after 10 mins by HTRF assay; assay type: cell-based
[5] = target: T1, Prostaglandin E synthase; assay: Inhibition of mPGES1 in human whole blood assessed as reduction in LPS-induced PGE2 production measured after 20 to 24 hrs
[6] = Metabolic stability in guinea pig liver microsomes assessed as parent compound remaining at 1 uM after 60 mins in presence of NADPH by LC-MS/MS analysis; assay type: ADME, Cavia porcellus, microsome; conditions: read-out: Stability; method in brief: as §1
[7] = target: T2, CYP1A2 (Homo sapiens, UniProt P05177); assay: Inhibition of CYP1A2 in human liver microsomes at 10 uM after 20 mins in presence of NADPH by LC-MS/MS analysis; assay type: ADME
T2 sequence (P05177 whole entry): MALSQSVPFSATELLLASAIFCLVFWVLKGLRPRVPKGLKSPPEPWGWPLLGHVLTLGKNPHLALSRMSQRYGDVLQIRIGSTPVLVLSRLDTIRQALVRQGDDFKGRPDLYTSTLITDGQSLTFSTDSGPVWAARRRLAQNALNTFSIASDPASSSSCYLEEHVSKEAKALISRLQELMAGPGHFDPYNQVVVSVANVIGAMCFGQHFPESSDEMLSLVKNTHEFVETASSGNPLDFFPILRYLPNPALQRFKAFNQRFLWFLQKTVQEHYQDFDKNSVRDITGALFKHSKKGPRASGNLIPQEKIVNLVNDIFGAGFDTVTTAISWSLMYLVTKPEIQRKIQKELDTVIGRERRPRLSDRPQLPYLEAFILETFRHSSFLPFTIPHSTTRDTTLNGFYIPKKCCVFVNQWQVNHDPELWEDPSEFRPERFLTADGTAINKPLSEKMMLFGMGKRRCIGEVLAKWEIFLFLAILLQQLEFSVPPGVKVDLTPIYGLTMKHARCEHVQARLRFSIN
Method in brief: (§2)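 Percent inhibition of each CYP isoform by test compound at 10 µM, compared with a no-inhibitor control. Run in triplicate.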

[8] = target: CYP2D6 (Homo sapiens, UniProt P10635); assay: (§3) Inhibition of CYP2D6 in human liver microsomes at 10 uM after 20 mins in presence of NADPH by LC-MS/MS analysis; assay type: ADME; conditions: liver microsomes; method in brief: as §2
Chain of CYP2D6 (P10635 whole entry): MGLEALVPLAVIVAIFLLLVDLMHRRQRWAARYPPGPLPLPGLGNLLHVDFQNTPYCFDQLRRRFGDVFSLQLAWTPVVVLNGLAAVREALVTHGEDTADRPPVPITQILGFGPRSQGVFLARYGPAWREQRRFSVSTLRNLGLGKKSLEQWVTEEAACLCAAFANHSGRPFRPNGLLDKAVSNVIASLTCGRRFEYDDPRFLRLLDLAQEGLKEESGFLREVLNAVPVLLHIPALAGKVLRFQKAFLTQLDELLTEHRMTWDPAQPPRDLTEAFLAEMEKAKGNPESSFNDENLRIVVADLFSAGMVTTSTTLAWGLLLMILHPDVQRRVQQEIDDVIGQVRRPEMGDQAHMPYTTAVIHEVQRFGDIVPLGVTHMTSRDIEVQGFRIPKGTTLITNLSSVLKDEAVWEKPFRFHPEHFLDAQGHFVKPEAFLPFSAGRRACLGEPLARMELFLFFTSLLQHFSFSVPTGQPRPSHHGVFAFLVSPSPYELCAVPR

[9] = target: CYP3A4 (Homo sapiens, UniProt P08684); assay: Inhibition of CYP3A4 in human liver microsomes at 10 uM after 20 mins in presence of NADPH by LC-MS/MS analysis; assay type: ADME; method in brief: as §2
Chain of CYP3A4 (P08684 whole entry): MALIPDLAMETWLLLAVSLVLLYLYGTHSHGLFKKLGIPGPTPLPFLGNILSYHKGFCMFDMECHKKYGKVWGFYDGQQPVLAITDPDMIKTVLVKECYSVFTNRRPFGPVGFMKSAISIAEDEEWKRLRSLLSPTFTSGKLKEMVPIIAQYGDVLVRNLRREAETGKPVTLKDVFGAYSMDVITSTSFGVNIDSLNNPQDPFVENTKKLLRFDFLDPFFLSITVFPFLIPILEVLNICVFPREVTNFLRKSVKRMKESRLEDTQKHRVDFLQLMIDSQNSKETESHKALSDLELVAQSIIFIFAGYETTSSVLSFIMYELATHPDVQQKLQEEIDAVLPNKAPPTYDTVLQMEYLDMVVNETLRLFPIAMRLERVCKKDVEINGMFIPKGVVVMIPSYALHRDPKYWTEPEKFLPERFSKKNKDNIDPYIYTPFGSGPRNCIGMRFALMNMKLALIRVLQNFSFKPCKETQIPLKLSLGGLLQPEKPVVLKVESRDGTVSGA

[10] = target: CYP2C9 (Homo sapiens, UniProt P11712); assay: Inhibition of CYP2C9 in human liver microsomes at 10 uM after 20 mins in presence of NADPH by LC-MS/MS analysis; assay type: ADME; method in brief: as §2
Chain of CYP2C9 (P11712 whole entry): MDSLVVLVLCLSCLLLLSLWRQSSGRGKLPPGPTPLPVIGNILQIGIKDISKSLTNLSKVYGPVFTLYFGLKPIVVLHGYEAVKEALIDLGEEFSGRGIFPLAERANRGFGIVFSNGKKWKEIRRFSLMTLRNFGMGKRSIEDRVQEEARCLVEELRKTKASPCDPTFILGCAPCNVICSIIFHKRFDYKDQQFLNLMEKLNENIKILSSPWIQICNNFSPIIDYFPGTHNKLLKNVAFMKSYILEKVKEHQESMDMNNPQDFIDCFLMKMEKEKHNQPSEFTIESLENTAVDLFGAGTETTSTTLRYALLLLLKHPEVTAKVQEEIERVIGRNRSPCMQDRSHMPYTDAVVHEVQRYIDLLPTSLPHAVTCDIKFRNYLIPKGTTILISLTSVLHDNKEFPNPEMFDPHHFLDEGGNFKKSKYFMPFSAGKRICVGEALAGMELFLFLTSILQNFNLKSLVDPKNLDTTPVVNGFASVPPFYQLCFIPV

[11] = target: CYP2C19 (Homo sapiens, UniProt P33261); assay: Inhibition of CYP2C19 in human liver microsomes at 10 uM after 40 mins in presence of NADPH by LC-MS/MS analysis; assay type: ADME; method in brief: as §2
Chain of CYP2C19 (P33261 whole entry): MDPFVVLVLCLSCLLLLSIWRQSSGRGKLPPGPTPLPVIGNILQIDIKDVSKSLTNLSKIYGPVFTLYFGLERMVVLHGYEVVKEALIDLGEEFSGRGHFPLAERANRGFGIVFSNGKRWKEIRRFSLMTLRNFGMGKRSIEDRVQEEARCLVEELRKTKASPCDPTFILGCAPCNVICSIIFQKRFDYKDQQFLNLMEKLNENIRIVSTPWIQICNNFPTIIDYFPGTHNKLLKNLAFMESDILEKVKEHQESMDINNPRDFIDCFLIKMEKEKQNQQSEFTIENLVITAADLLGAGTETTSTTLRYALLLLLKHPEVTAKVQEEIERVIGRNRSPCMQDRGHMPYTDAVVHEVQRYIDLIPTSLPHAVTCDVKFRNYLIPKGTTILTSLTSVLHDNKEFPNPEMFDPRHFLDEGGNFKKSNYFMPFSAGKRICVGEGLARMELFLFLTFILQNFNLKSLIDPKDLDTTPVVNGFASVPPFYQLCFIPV

[12] = Protein binding in human plasma at 10 uM after 5 hrs by equilibrium dialysis based LC-MS/MS analysis; assay type: ADME, cell-free; conditions: read-out: PPB (converted)
Method in brief: (§4)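 Equilibrium dialysis at 10 μM compound; result expressed as percent bound.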

[13] = Protein binding in guinea pig plasma at 10 uM after 5 hrs by equilibrium dialysis based LC-MS/MS analysis; assay type: ADME, cell-free, Cavia porcellus; conditions: read-out: PPB (converted); method in brief: as §4
[14] = target: hERG (KCNH2) (Homo sapiens, UniProt Q12809); assay: Inhibition of human ERG at 10 uM by patch clamp assay relative to control
Chain of hERG (KCNH2) (Q12809 whole entry): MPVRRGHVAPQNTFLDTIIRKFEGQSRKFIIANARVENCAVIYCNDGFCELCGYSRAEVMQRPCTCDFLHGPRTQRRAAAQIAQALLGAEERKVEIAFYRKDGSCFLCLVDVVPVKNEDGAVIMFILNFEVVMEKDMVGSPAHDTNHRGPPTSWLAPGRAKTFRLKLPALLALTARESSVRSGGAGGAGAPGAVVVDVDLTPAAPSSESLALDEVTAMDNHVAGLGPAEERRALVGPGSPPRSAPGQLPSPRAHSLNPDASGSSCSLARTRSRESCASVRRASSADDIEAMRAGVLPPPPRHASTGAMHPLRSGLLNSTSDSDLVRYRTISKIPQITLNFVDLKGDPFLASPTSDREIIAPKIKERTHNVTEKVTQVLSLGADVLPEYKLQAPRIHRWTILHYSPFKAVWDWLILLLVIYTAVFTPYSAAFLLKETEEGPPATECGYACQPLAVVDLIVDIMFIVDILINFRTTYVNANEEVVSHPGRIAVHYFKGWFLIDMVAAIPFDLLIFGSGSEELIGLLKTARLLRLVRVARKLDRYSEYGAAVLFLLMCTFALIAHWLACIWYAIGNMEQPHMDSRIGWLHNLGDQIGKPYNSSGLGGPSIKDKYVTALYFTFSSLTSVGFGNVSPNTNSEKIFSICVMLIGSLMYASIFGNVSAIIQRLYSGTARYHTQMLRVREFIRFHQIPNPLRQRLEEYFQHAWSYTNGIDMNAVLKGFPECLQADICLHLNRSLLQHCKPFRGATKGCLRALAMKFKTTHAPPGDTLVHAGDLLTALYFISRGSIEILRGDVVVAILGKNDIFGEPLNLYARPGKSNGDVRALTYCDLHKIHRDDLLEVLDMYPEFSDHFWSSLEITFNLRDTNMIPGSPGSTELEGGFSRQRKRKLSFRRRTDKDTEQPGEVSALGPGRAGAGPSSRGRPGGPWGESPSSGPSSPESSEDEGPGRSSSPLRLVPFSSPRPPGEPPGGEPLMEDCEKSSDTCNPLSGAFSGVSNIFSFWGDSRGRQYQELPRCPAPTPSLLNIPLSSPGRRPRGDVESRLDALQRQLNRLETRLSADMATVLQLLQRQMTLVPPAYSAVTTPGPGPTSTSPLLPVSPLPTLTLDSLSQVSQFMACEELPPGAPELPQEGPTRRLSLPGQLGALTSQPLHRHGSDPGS
Method in brief: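 hERG current measured by patch clamp with test compound at 10 µM; result given as % inhibition.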

[15] = Apparent passive permeability of the compound by PAMPA; assay type: ADME
Method in brief: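 Passive permeability by PAMPA, using a 2% lecithin in dodecane membrane. Run in triplicate.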

[16] = target: Cytochrome P450 2D6 (Homo sapiens, UniProt P10635); assay: as §3; assay type: ADME; conditions: microsomes, 20 min, 10 µM; method in brief: as §2
Chain of Cytochrome P450 2D6 (P10635 whole entry): as the sequence (P10635 whole entry) above

| remaining at 1 h, 1 µM [1] | remaining at 1 h, 1 µM [2] | IC50 [3] | IC50 [4] | IC50 [5] | remaining at 1 h, 1 µM [6] | inhibition at 20 min, 10 µM [7] | inhibition at 20 min, 10 µM [8] | inhibition at 20 min, 10 µM [9] | inhibition at 20 min, 10 µM [10] | inhibition at 40 min, 10 µM [11] | fraction unbound at 5 h, 10 µM [12] | fraction unbound at 5 h, 10 µM [13] | Papp [15] | inhibition (INH) [16] | Compound | inhibition at 10 µM [14] |
| --- | --- | --- | --- | --- | --- | --- | --- | --- | --- | --- | --- | --- | --- | --- | --- | --- |
| 86% | 88% | 0.0092 µM | 0.0063 µM | 0.336 µM | 68% | 31% | -1% | 4% | 42% | 22% | 0.0018 | 0.005 |  |  | CC1(C)Cc2c(c(C(=O)Nc3cc(C(F)F)ccc3F)cc3nc(Nc4c(F)cccc4Cl)[nH]c23)O1 |  |
| 91% | 82% | 0.0061 µM | 0.006 µM | 0.27 µM | 72% | 26% | 16% | 20% | 1% | 38% |  |  | 0.31 ×10⁻⁶ cm/s |  | Cc1cc(C(F)(F)F)ccc1NC(=O)c1cc2nc(Nc3c(F)cccc3Cl)[nH]c2c2c1OC(C)(C)C2 | 16.2% |
| 68% | 100% |  |  |  | 68% | 34% | -5% |  | 44% | -7% |  |  |  |  | Cn1c(Nc2c(F)cccc2Cl)nc2cc(C(=O)Nc3ccc(C(F)(F)F)cc3)c3c(c21)CC(C)(C)O3 |  |
|  |  | 0.025 µM | 0.014 µM | 0.955 µM |  |  |  |  |  |  |  |  |  |  | CC1(C)Cc2c(c(C(=O)Nc3ccc(C(F)(F)F)cn3)cc3nc(Nc4c(F)cccc4Cl)[nH]c23)O1 |  |
| 93% | 100% | 0.0036 µM | 0.006 µM | 1.38 µM | 93% | 36% | 7% | -12% | 42% | 22% |  |  |  |  | CC1(C)Cc2c(c(C(=O)Nc3cc(C4CC4)ccc3F)cc3nc(Nc4c(F)cccc4Cl)[nH]c23)O1 |  |
|  | 100% | 0.014 µM | 0.011 µM | 0.337 µM | 62% | 25% | 6% | 34% | 46% | 19% | < 0.005 | < 0.005 |  |  | Cc1cccc(Cl)c1Nc1nc2cc(C(=O)Nc3ccc(C(F)(F)F)cc3)c3c(c2[nH]1)CC(C)(C)O3 |  |
|  |  | 0.0049 µM | 0.0052 µM | 0.506 µM | 86% | 18% |  | 17% | 16% | 30% |  |  |  | Not Active | CC1(C)Cc2c(c(C(=O)Nc3ccccc3C(F)(F)F)cc3nc(Nc4c(Cl)cccc4Cl)[nH]c23)O1 |  |
|  | 93% | 0.0051 µM | 0.0097 µM | 0.536 µM | 89% | 17% | 4% | 11% | 29% | 46% | < 0.005 | < 0.005 | 0.12 ×10⁻⁶ cm/s |  | CC1(C)Cc2c(c(C(=O)Nc3ccccc3C(F)(F)F)cc3nc(Nc4c(F)cccc4Cl)[nH]c23)O1 |  |
| 71% | 68% | 0.016 µM | 0.0031 µM | 0.177 µM | 58% | 26% | 14% | 23% | 52% | 24% | < 0.005 | < 0.005 |  |  | Cc1ccc(NC(=O)c2cc3nc(Nc4c(F)cccc4Cl)n(C)c3c3c2OC(C)(C)C3)c(F)c1 | 12.8% |
|  | 100% | 0.0031 µM | 0.0096 µM | 0.57 µM | 80% |  |  | 37% | 39% | 16% | < 0.005 | < 0.005 |  |  | CC1(C)Cc2c(c(C(=O)Nc3ccc(C(F)(F)F)cc3F)cc3nc(Nc4c(F)cccc4Cl)[nH]c23)O1 |  |
| 66% | 58% | 0.012 µM | 0.004 µM | 0.673 µM | 69% | 14% | 3% | 17% | 52% | 10% | 0.0015 | 0.0035 |  |  | Cn1c(Nc2c(F)cccc2Cl)nc2cc(C(=O)Nc3ccc(C(F)(F)F)cn3)c3c(c21)CC(C)(C)O3 |  |
|  | 72% | 0.0064 µM | 0.015 µM | 0.661 µM | 80% | 14% |  | 24% | 35% | 41% |  |  |  | Not Active | CC1(C)Cc2c(c(C(=O)Nc3c(F)cccc3F)cc3nc(Nc4c(Cl)cccc4Cl)[nH]c23)O1 |  |
| 92% | 95% | 0.016 µM | 0.0032 µM | 0.197 µM | 74% | 14% | 5% | 21% | 26% | 10% |  |  |  |  | CC1(C)Cc2c(c(C(=O)Nc3cc(C4CC4)ccc3F)cc3nc(Nc4c(Cl)cccc4Cl)[nH]c23)O1 |  |
| 97% | 95% | 0.0054 µM | 0.01 µM | 0.876 µM | 80% |  |  | 30% | 47% | 31% |  |  |  |  | Cc1cccc(Cl)c1Nc1nc2cc(C(=O)Nc3ccc(F)c(C(F)(F)F)c3)c3c(c2[nH]1)CC(C)(C)O3 |  |
| 96% | 97% | 0.0049 µM | 0.0043 µM | 0.35 µM | 51% | 41% | 25% | 19% | 47% | 24% |  |  |  |  | Cn1c(Nc2c(F)cccc2Cl)nc2cc(C(=O)Nc3ccc(C4CC4)cc3)c3c(c21)CC(C)(C)O3 |  |
| 89% | 93% | 0.01 µM |  | 0.447 µM | 55% | 14% | 31% | -13% | 12% | 24% |  |  |  |  | Cc1cccc(Cl)c1Nc1nc2cc(C(=O)Nc3cc(C4CC4)ccc3F)c3c(c2[nH]1)CC(C)(C)O3 |  |
|  |  | 0.032 µM | 0.027 µM |  |  |  |  |  |  |  |  |  |  |  | Cc1cccc(Cl)c1Nc1nc2cc(C(=O)Nc3ccc(C(F)(F)F)cn3)c3c(c2[nH]1)CC(C)(C)O3 |  |
